Laboratory results as given in ChEMBL document CHEMBL2384912, “Design, synthesis, and inhibitory activity of potent, photoswitchable mast cell activation inhibitors” (J Med Chem, 2013).
Blank lines part the entries; values can stand above or below the molecule they belong to. Activity calls are given as the source filed them. The rule behind the calls is not given here.

Columns and labels:
[1] = Ratio of DSCG IC50 to compound IC50 for human LAD2 mast cell; assay type: functional
[2] = test system: LAD2; assay: Inhibition of human LAD2 mast cell activation assessed as compound 48/80-induced degranulation incubated for 30 mins prior to compound 48/80 challenge by beta-hexosaminidase release assay; assay type: functional, cell-based
How it was run: (§1)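 Supernatant was incubated with 2 mg/mL p-nitrophenyl-N-acetyl-D-glucosaminide in citrate buffer pH 4.5 for 1 h at 37 °C and stopped with 0.4 M glycine. A405 was read; % release = supernatant/(supernatant + lysate) × 100.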

[3] = test system: LAD2; assay: Inhibition of human LAD2 mast cell activation assessed as compound 48/80-induced degranulation at 10 to 20 uM incubated for 30 mins prior to compound 48/80 challenge by beta-hexosaminidase release assay in presence of UV light; assay type: functional, cell-based
[4] = test system: LAD2; assay: Inhibition of human LAD2 mast cell activation assessed as compound 48/80-induced degranulation at 10 to 20 uM incubated for 30 mins prior to compound 48/80 challenge by beta-hexosaminidase release assay; assay type: functional, cell-based; how it was run: as §1
[5] = test system: LAD2; assay: Inhibition of human LAD2 mast cell activation assessed as compound 48/80-induced degranulation at 100 uM incubated for 30 mins prior to compound 48/80 challenge by histamine release assay; assay type: functional, cell-based
How it was run: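 Supernatant histamine was derivatized: NaOH, then 0.25% o-phthalaldehyde in MeOH for 4 min at room temperature, then HCl. Fluorescence was read at ex 360/em 450 nm; n = 3.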

[6] = test system: LAD2; assay: Inhibition of human LAD2 mast cell activation assessed as compound 48/80-induced degranulation at 1000 uM incubated for 30 mins prior to compound 48/80 challenge by beta-hexosaminidase release assay; assay type: functional, cell-based; how it was run: as §1
[7] = test system: LAD2; assay: Inhibition of human LAD2 mast cell activation assessed as 1.0 uM compound 48/80-induced degranulation incubated for 30 mins prior to compound 48/80 challenge by beta-hexosaminidase release assay; assay type: functional, cell-based; how it was run: as §1
[8] = test system: LAD2; assay: Inhibition of human LAD2 mast cell activation assessed as 0.1 uM compound 48/80-induced degranulation incubated for 30 mins prior to compound 48/80 challenge by beta-hexosaminidase release assay; assay type: functional, cell-based; how it was run: as §1
[9] = test system: LAD2; assay: Inhibition of human LAD2 mast cell activation assessed as compound 48/80-induced degranulation at 200 to 400 uM incubated for 30 mins prior to compound 48/80 challenge by beta-hexosaminidase release assay in presence of UV light; assay type: functional, cell-based
[10] = test system: LAD2; assay: Inhibition of human LAD2 mast cell activation assessed as compound 48/80-induced degranulation at 200 to 400 uM incubated for 30 mins prior to compound 48/80 challenge by beta-hexosaminidase release assay; assay type: functional, cell-based; how it was run: as §1
[11] = test system: LAD2; assay: Inhibition of human LAD2 mast cell activation assessed as compound 48/80-induced degranulation at 10 uM incubated for 30 mins prior to compound 48/80 challenge by beta-hexosaminidase release assay; assay type: functional, cell-based; how it was run: as §1

- IC50 [2]: 28 µM
Structure (SMILES): O=C([O-])c1cc(=O)c2c(OCc3ccc(/N=N/c4ccc(COc5cccc6oc(C(=O)[O-])cc(=O)c56)cc4)cc3)cccc2o1.[Na+].[Na+]
- Ratio IC50 [1]: 100

Structure (SMILES): O=C(O)c1cc(=O)c2c(OCc3cccc(/N=N/c4cccc(COc5cccc6oc(C(=O)O)cc(=O)c56)c4)c3)cccc2o1 (mixture of isomers)
- inhibition [3]: Active
- inhibition [4]: Active

- IC50 [2]: > 1000 µM
Structure (SMILES): O=C(O)c1cc(=O)c2c(OCC(O)COc3cccc4oc(C(=O)O)cc(=O)c34)cccc2o1 [CROMOLYN SODIUM]
- Activity [5]: inactive
- inhibition [6]: Active
- inhibition [7]: inactive
- inhibition [8]: Active

- IC50 [2]: 10 µM
Structure (SMILES): O=C([O-])c1cc(=O)c2c(OCc3cccc(/N=N/c4cccc(COc5cccc6oc(C(=O)[O-])cc(=O)c56)c4)c3)cccc2o1.[Na+].[Na+]
- Ratio IC50 [1]: 100

Structure (SMILES): O=C(O)c1cc(=O)c2c(OCc3ccc(/N=N/c4ccc(COc5cccc6oc(C(=O)O)cc(=O)c56)cc4)cc3)cccc2o1
- inhibition [3]: Active
- inhibition [4]: Active

Structure (SMILES): O=C(O)c1cc(=O)c2cc(/N=N/c3ccc4oc(C(=O)O)cc(=O)c4c3)ccc2o1 (mixture of isomers)
- inhibition [9]: Active
- inhibition [10]: Active

Structure (SMILES): O=C(O)c1cc(=O)c2cc(/N=N/c3ccc4oc(C(=O)O)cc(=O)c4c3)ccc2o1
- inhibition [9]: Active
- inhibition [10]: Active

Structure (SMILES): O=C(O)c1cc(=O)c2c(OCc3ccc(/N=N/c4ccc(COc5cccc6oc(C(=O)O)cc(=O)c56)cc4)cc3)cccc2o1 (mixture of isomers)
- inhibition [3]: Active
- inhibition [4]: Active

Structure (SMILES): O=C(O)c1cc(=O)c2c(OCc3cccc(/N=N/c4cccc(COc5cccc6oc(C(=O)O)cc(=O)c56)c4)c3)cccc2o1
- inhibition [3]: Active
- inhibition [4]: Active
- inhibition [5]: Active
- inhibition [11]: Active
